High-throughput results as filed in PubChem.
KCNQ1 block – human KCNQ1 channel inhibition; P51787; CHO-K1 KCNQ1, FluxOR thallium flux fluorescence; active compounds read high; B-score at 10 µM; 310,000 tested, 1.3% active; AID 2642;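 active = compounds whose thallium flux B-score, printed positive for inhibition, exceeds three library SD while starting fluorescence stays within three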;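 also: channel opened by potassium depolarization with thallium stimulus after 20 min compound exposure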
Target sequence (P51787 whole entry, looked up): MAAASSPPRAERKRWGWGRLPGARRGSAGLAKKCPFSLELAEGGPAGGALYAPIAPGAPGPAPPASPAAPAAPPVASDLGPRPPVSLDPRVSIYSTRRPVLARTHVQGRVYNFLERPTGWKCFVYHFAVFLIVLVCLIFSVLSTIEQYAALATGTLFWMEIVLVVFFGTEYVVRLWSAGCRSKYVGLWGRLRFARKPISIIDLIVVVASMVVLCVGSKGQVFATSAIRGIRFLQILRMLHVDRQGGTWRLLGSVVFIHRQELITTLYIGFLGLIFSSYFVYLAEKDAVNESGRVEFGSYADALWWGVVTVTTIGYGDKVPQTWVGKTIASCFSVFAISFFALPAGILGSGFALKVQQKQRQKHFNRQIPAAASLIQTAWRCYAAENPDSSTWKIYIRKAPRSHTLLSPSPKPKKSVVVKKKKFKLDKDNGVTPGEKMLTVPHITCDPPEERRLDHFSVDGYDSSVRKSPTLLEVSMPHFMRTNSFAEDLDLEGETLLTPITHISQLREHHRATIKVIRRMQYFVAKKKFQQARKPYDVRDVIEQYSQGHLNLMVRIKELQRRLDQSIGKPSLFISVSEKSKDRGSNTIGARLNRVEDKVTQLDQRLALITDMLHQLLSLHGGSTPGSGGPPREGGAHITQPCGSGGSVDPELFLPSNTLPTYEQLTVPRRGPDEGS
KCNQ1 pot – human KCNQ1 channel potentiation or activation. 310,000 tested, 0.35% active. CHO-K1 KCNQ1, thallium flux FluxOR fluorescence; active compounds read high. B-score at 10 µM;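 active = fluorescence ratio B-score, a plate-corrected score, at least three library SD, with initial intensity B-score within 5 SD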
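Test system: CHO-K1 cells stably expressing KCNQ1 / Medium: assay buffer / Also added: depolarizing K+/Tl+ stimulus, K2SO4 and Tl2SO4 each 12.5 mM in 5x stock / Incubation: 90 min dye loading and 20 min compound exposure, both at room temperature / Signal: thallium influx via FluxOR fluorescence, kinetic imaging / Evaluation: B score of baseline-normalized fluorescence ratio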
KCNK9 inh – inhibitors of human KCNK9 two-pore domain potassium channel; Q9NPC2; HEK293 KCNK9, FluxOR thallium flux fluorescence; active compounds read low; B-score at 10 µM; 310,000 tested, 1.2% active; AID 488922;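 active = ratio B-score over 3 SD below the library mean, with starting fluorescence within 5 SD of its mean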;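 also: negative B-score means less thallium flux so channel inhibition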
hERG protect – shields human hERG channel from block by proarrhythmic agents; Q12809; CHO-hERG, FluxOR thallium flux, dofetilide IC70 present; activation (rescue from dofetilide block), less the hit threshold, % at 10 µM; 310,000 tested, 0.51% active; AID 1511;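 active = activation above the mean of controls blocked by dofetilide plus 5 SD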;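 also: thallium influx through hERG after potassium depolarization seen as dye fluorescence rise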
KCNK3 block – human KCNK3 channel inhibition, primary screen | O14649 | CHO-KCNK3 thallium flux, FluxOR fluorescence; active compounds read low | B-score at 10 µM | 340,000 tested, 0.84% active | AID 602410;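 active = B-score under library mean minus 4 SD, starting fluorescence ratio at most library mean plus 5 SD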;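 also: more negative B-score means stronger inhibition of thallium flux through KCNK3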
KCNK9 block conf – confirmation of human KCNK9 potassium channel inhibitors | shares compounds with KCNK9 inh | HEK293 KCNK9 cells, FluxOR thallium flux fluorescence | inhibition, % at 10 µM | 4,900 tested, 43% active;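 active = thallium signal inhibited by more than 5 SD of the compound-free buffer control wells, on both duplicate plates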;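 also: 0% = assay buffer control wells without compound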
Kir2-1 spec – selectivity of KCNK9 modulators against mouse Kir2.1; shares compounds with KCNK9 inh; Kir2.1 cells, FluxOR thallium flux fluorescence; inhibition, % at 10 µM; 4,900 tested, 4% active; AID 492993;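 active = thallium signal drop more than 5 SD beyond the mean of the no-compound control wells, seen in both duplicate plates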;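 also: signal is fluorescence rise after thallium addition divided by baseline fluorescence; plate controls were assay buffer only for no effect and full block by chlorpromazine control for full effect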
KCNK9 uninduced – non-induced cell nonspecific activity of KCNK9 modulators. non-induced KCNK9-HEK293, FluxOR thallium flux. inhibition, % at 10 µM. 4,900 tested, 40% active. shares compounds with KCNK9 inh;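 active = thallium signal drop beyond 5 SD of the untreated control mean, on both duplicate plates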;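 also: plate controls were buffer only IC0 wells for no effect and SID17386958 at its maximal inhibitory level for full effect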
Active calls of the source: *; i = inactive; . = not tested or not shown. This is a sample that favours compounds with a hit; in the whole collection about 3.1% have one here.

SMILES	KCNQ1 block	KCNQ1 pot	KCNK9 inh	hERG protect	KCNK3 block	KCNK9 block conf	Kir2-1 spec	KCNK9 uninduced
CCCCOc1ccc(C(=O)NNC(=O)C2C3C=CC(C3)C2C(=O)O)cc1 (centres undefined)	i	i	i	-11	i	.	.	.
CN(CC(=O)Nc1ccccc1C(F)(F)F)C(=O)CN1C(=O)C2CCCCC2C1=O (centres undefined)	i	i	i	0	i	.	.	.
Cc1ccc(C)c(-c2csc(NC(=O)C3=COCCO3)n2)c1	i	i	-8.3*	-23	i	i	i	38%*
Cc1ccc(C)c(S(=O)(=O)NCCC(=O)N2CCCC(C(N)=O)C2)c1 (centres undefined)	.	.	.	.	i	.	.	.
COc1cccc(NC(=S)N/N=C2/CCCCc3ccccc32)c1	i	15*	i	-9	i	i	i	i
O=C(c1cc(-c2ccccc2)nc2ccccc12)N1CCN(c2ccccc2O)CC1	i	i	i	-23	i	.	.	.
CCc1nc(C)c(C(=O)N2CCCC(C(=O)Nc3cccc(-c4cccc(C)c4)c3)C2)o1 (centres undefined)	i	i	i	-8	i	.	.	.
CCc1ccc(/C=C2\SC(=S)N(CCCC(=O)Nc3ccccc3C(=O)O)C2=O)cc1	i	i	i	-9	i	i	i	i
COc1ccc(-c2csc(NC(=O)CSCc3c(C)noc3C)n2)c(OC)c1	i	i	i	-16	i	.	.	.
COc1ccccc1NC(=O)c1ccc(COc2ccccc2OC)o1	i	i	i	3	i	.	.	.
NC(=O)SCC(=O)Nc1ccc(Cl)cc1	i	i	i	-7	i	.	.	.
O=C(CCSc1ccc(Cl)c(Cl)c1)NC12CC3CC(CC(C3)C1)C2	i	i	i	-7	i	i	i	i
CCOc1ccccc1NC(=O)Cc1coc2ccc(C)cc12	i	i	-11*	-3	i	25%*	i	43%*
C=CC(C)(C)c1c2occc2c(O)c2ccc(=O)oc12	.	.	.	.	i	.	.	.
Cc1ccc2c(c1)[nH]c1c(N3CCN(Cc4ccccc4)CC3)ncnc12	i	i	i	-25	i	.	.	.
Cc1ncc(NS(=O)(=O)c2ccc(N)cc2)nc1C	.	.	.	.	i	.	.	.
CNS(=O)(=O)c1ccc(NC(=O)c2cnn3c(C(F)F)cc(-c4ccccc4)nc23)cc1	i	i	i	-12	i	.	.	.
COc1ccc(C=O)cc1COc1ccccc1F	i	i	i	-1	i	.	.	.
CCOC(=O)c1ccc(Oc2nc(N(C)C)nc(N(C)C)n2)cc1	i	i	i	-1	i	.	.	.
CC1(c2ccccc2)NC(=O)N(NC(=O)COC(=O)c2cc(Br)ccc2O)C1=O (centres undefined)	i	i	i	-12	i	.	.	.
CN=C1S/C(=C\c2cccc(Cl)c2Cl)C(=O)N1C	i	i	i	-11	i	.	.	.
O=C(c1ccc2ccccc2c1)C1CCCN(C(=O)c2cnccn2)C1 (centres undefined)	i	i	i	-11	i	i	i	i
COc1ccc(-c2nc(CS(=O)CC(=O)NC3CCCCC3C)c(C)o2)cc1 (centres undefined)	i	i	i	-6	i	.	.	.
COc1ccc(-c2oc(NC(=O)c3ccc(C)cc3)c(C#N)c2-c2ccc(OC)cc2)cc1	i	i	i	-1	i	.	.	.
COc1ccc(C)cc1Cn1nnc2ccccc21	i	i	i	-3	i	.	.	.
SMILES	KCNQ1 block	KCNQ1 pot	KCNK9 inh	hERG protect	KCNK3 block	KCNK9 block conf	Kir2-1 spec	KCNK9 uninduced
CC[C@@H]1CC=C[C@H]2[C@H]1C(=O)N(Cc1ccccc1)[C@H]2c1ccc(C(F)(F)F)cc1	i	i	-8.5*	-13	i	50%*	i	48%*
Cc1cccc(OCCOC(=O)C2CCN(S(=O)(=O)c3ccc(C)c(C)c3)CC2)c1	i	i	i	-17	i	i	i	i
CCC(O)c1c(-c2ccccc2)nn(C)c1Cl (centres undefined)	i	i	i	-11	i	.	.	.
Cc1cccc(NC(=O)CN2CCN(C(=O)c3c(C)nn(Cc4ccccc4)c3C)CC2)c1C	.	.	.	.	i	.	.	.
COc1ccc(OCC(=O)N(Cc2ccc(C)o2)C2CCS(=O)(=O)C2)cc1 (centres undefined)	i	i	i	-6	i	.	.	.
COc1cc(OC)cc(C(=O)N[C@H](C(=O)Nc2cc(F)ccc2C)C(C)C)c1	i	i	i	-6	i	.	.	.
CCOC(=O)c1ccccc1NC(=O)COC(=O)c1cc([N+](=O)[O-])ccc1N1CCOCC1	i	i	i	-14	i	.	.	.
CCOc1cc(C(=O)N=c2sccn2C)ccc1OC(F)F	i	i	i	-10	i	.	.	.
Cc1cccc(OCC(=O)N2CCN(C(=O)COc3ccc(Cl)cc3)CC2)c1	i	i	i	-4	i	.	.	.
CC1CCCCN1C(=O)CN1C(=O)CSc2ccc(S(=O)(=O)N3CCOCC3)cc21 (centres undefined)	i	i	i	-8	i	.	.	.
COc1cc(NC(=O)COc2ccc(-n3ccnc3)cc2)cc(OC)c1	i	i	i	-11	i	.	.	.
C=CCn1c(SCC(=O)Nc2cccc(S(N)(=O)=O)c2)nc2sc(C)c(C)c2c1=O	.	.	.	.	i	.	.	.
O=S(=O)(c1cccc2cccnc12)N1CCN(c2ccccc2)CC1	i	i	i	-17	i	.	.	.
Cc1ccccc1NC(=O)c1sc2nc3c(c(-c4ccco4)c2c1N)CCC3	i	i	-8.1*	-12	i	30%*	i	26%*
COc1ccc(C2C=C(Nc3ccccc3)C(=O)N2c2ccccc2)cc1OC (centres undefined)	i	i	-11*	-7	i	62%*	i	34%*
CCc1cccc(NC(=S)N2CCC(c3ccccc3)C2)c1 (centres undefined)	i	i	i	-10	i	i	i	i
Cc1cccc(C)c1NC(=O)C(C)c1ccc(-c2ccccc2)c(F)c1 (centres undefined)	i	i	-10*	-1	i	47%*	i	46%*
COC(=O)[C@@]12CCCN1[C@H](c1ccc(-c3ccccc3)cc1)[C@@H]1C(=O)N(C)C(=O)[C@@H]12	i	i	i	-8	i	.	.	.
